Measured values published in publication PMC11410293 (Journal of hepatology, 2022).

Key:
[1] = system: CCA patient-derived xenografts; details: cited from earlier work
PDX283 tumors [2] = test: PDX283 xenograft tumor growth; format: in vivo, NOD/SCID mice; details: 1 mg/kg/mouse intraperitoneal 3 times per week for 3 weeks
Outline: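 Female NOD/SCID mice aged 6–8 weeks carried flank implants of the human CCA tumor. Dosing began once tumors were palpable (>25 mm³). Tumor growth was followed.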

PDX283 tumors [3] = test: pharmacodynamics in PDX283 tumors; format: in vivo, NOD/SCID mice; details: CA3-treated mice, qRT-PCR
HuCCT-1 reporter cells = test: luminescent reporter of TEAD-dependent transcription; format: cell-based
cells from PDX283 = test: viability of cells isolated from PDX283 tumor, in vitro; format: cell-based, human; details: concentrations up to 16 μM

Compound: Cc1nc(Nc2ncc(C(=O)Nc3c(C)cccc3Cl)s2)cc(N2CCN(CCO)CC2)n1 [dasatinib]
- in vivo growth of CCA patient-derived xenografts [1]: inhibited

Compound: O=S(=O)(c1ccc2c(c1)C(=NO)c1cc(S(=O)(=O)N3CCCCC3)ccc1-2)N1CCCCC1 [CA3]
- growth of PDX283 tumors (PDX283 tumors [2]): significantly decreased
- YAP target gene expression in tumors (PDX283 tumors [3]): Inhibition

Compound: Verteporfin
- global TEAD-dependent transcription (HuCCT-1 reporter cells): decreased

Compound: CCN1C(=O)N(c2c(F)c(OC)cc(OC)c2F)Cc2cnc3[nH]c(CN4CCOCC4)cc3c21 [pemigatinib]
- sensitivity of PDX283 cells (cells from PDX283): resistance
